pIC50, pKi: −log10 of the molar value.
How the values were obtained:
P2X purinoceptor 7 [1] = biological target: T1, P2X purinoceptor 7 (Homo sapiens, UniProt Q99572); assay: Antagonist activity at human P2X7 receptor expressed in HEK293 cells assessed as inhibition of BzATP-induced calcium-flux measured after 60 mins by FLIPR analysis
T1 sequence (Q99572 whole entry): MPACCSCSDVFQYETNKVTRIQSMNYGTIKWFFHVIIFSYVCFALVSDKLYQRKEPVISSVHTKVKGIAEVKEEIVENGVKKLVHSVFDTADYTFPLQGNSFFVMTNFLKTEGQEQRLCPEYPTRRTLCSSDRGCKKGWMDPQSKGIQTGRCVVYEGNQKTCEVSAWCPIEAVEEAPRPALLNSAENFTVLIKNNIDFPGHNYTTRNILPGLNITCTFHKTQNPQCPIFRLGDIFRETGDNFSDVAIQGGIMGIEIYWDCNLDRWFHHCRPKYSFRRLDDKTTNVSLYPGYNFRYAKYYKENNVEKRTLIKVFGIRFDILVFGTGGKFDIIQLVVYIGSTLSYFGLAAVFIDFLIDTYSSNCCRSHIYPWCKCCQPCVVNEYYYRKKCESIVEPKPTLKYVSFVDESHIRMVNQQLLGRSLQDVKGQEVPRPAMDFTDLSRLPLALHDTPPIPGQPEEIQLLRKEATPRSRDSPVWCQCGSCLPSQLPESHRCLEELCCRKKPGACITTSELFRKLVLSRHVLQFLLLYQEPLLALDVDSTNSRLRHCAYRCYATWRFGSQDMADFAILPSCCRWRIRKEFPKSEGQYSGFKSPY

P2X purinoceptor 7 [2] = biological target: T2, P2X purinoceptor 7 (Rattus norvegicus, UniProt Q64663); assay: Antagonist activity at rat P2X7 receptor expressed in HEK293 cells assessed as inhibition of BzATP-induced calcium-flux measured after 60 mins by FLIPR analysis
T2 sequence (Q64663 whole entry): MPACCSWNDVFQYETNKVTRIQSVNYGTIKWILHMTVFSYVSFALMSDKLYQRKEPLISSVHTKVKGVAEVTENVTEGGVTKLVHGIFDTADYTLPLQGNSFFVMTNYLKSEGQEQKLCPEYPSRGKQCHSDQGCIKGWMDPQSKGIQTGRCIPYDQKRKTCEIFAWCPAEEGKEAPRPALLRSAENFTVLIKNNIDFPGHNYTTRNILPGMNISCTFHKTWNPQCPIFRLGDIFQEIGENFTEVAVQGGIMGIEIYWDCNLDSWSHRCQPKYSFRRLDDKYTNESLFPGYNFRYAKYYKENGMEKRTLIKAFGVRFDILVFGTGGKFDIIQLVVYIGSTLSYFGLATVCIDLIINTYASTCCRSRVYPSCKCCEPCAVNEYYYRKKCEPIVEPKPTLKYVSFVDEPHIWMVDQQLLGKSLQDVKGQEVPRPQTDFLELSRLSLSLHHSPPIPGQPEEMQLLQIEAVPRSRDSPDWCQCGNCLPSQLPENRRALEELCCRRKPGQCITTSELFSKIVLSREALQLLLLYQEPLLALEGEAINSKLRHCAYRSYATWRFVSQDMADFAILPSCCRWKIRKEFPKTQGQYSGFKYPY
How it was run: (§1)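 Stable rat or mouse P2X7 HEK293 cells in HBSS/20 mM HEPES/2.5 mM probenecid/0.05% BSA, pH 7.4, were loaded with Fluo-4 NW (37 °C 30 min, RT 30 min). After 30 min at RT, calcium fluorescence was read by FLIPR; n ≥ 3.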

P2X purinoceptor 7 [3] = biological target: T3, P2X purinoceptor 7 (Mus musculus, UniProt Q9Z1M0); assay: Antagonist activity at mouse P2X7 receptor expressed in HEK293 cells assessed as inhibition of BzATP-induced calcium-flux measured after 60 mins by FLIPR analysis; how it was run: as §1
T3 sequence (Q9Z1M0 whole entry): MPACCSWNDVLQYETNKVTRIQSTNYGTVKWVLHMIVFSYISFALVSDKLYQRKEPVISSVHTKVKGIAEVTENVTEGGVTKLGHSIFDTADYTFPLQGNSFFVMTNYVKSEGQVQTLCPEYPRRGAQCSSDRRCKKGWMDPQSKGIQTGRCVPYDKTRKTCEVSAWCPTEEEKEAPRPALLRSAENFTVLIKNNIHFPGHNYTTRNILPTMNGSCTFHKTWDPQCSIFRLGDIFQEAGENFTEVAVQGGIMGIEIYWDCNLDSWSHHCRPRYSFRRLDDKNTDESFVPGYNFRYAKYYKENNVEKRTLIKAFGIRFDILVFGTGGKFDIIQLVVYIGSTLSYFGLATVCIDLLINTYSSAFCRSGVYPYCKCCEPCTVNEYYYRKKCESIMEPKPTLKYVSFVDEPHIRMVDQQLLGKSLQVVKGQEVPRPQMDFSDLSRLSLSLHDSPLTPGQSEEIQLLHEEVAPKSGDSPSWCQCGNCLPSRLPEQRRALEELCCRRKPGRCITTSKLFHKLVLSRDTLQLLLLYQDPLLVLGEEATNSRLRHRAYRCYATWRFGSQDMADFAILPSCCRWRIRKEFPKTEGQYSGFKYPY

P2X purinoceptor 7 [4] = biological target: T2, P2X purinoceptor 7; assay: Displacement of [3H]-A-804598 from rat P2X7 receptor expressed in HEK293 cell membrane by in vitro binding assay

CCOc1ccc(Nc2ccc(/C(=C3C=C/C(=[N+](/CC)Cc4cccc(S(=O)(=O)[O-])c4)C=C/3C)c3ccc(N(CC)Cc4cccc(S(=O)(=O)O)c4)cc3C)cc2)cc1 [E133]
pIC50 (P2X purinoceptor 7 [1]): 5.24
pIC50 (P2X purinoceptor 7 [2]): 6.70
pIC50 (P2X purinoceptor 7 [3]): 5.89
pKi (P2X purinoceptor 7 [4]): 6.00

Source: BindingDB's records for doi:10.1021/acs.jmedchem.0c02249 (Lundbeck Research Usa, 2021)
